What was measured:
[1] = molecular target: T1, Adenosine receptor A3 (Homo sapiens, UniProt P0DMS8); assay: Displacement of I-AB-MECA from human recombinant adenosine A3 receptor expressed in CHO cells
T1 sequence (P0DMS8 whole entry): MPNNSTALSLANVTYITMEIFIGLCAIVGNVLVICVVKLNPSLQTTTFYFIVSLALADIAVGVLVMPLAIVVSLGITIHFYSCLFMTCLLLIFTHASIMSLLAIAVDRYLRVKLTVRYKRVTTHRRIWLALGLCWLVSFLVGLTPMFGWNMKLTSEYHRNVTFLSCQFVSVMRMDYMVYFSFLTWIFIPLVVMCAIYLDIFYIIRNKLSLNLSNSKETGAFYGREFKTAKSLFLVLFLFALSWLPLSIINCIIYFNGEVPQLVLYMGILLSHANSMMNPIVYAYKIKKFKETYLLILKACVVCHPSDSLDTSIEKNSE

[2] = species on record: Homo sapiens; assay: Selectivity ratio of Ki for human adenosine A2A receptor to Ki for human adenosine A3 receptor
[3] = molecular target: T2, Adenosine receptor A2a (Homo sapiens, UniProt P29274); assay: Displacement of [3H]CGS21680 from human recombinant adenosine A2A receptor expressed in HEK293 cells by liquid scintillation counting; assay type: cell-based
T2 sequence (P29274 whole entry): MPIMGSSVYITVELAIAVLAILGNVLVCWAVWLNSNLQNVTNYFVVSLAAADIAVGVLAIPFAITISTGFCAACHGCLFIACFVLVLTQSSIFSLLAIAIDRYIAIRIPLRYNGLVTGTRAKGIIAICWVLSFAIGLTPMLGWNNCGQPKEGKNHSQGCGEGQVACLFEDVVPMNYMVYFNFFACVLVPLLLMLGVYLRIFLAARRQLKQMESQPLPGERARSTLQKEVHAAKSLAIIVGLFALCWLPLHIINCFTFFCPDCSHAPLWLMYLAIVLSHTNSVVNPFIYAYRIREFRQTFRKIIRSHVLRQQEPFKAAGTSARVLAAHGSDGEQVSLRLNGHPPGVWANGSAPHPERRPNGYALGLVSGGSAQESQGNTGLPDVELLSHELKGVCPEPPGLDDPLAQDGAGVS
Procedure, shortened: (§1)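 HEK293 membranes stably expressing hA2AAR (20 μg protein/tube), deaminase-treated (3 units/mL, 30 min, 37 °C). Competition against 10 nM [3H]CGS21680 in Tris-HCl 50 mM pH 7.5 with 10 mM MgCl2, 25 °C for 60 min. […] Filtered on GF/B, scintillation counted.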

[4] = molecular target: Adenosine receptors; A1 & A3 (Homo sapiens) (UniProt P30542+P0DMS8); assay: Selectivity for human adenosine A3 receptor over human adenosine A1 receptor
[5] = molecular target: T3, Adenosine receptor A1 (Homo sapiens) (UniProt P30542); assay: Displacement of [3H]NECA from human recombinant adenosine A1 receptor expressed in CHO cells at 10 uM by liquid scintillation counting; assay type: cell-based
T3 sequence (whole entry): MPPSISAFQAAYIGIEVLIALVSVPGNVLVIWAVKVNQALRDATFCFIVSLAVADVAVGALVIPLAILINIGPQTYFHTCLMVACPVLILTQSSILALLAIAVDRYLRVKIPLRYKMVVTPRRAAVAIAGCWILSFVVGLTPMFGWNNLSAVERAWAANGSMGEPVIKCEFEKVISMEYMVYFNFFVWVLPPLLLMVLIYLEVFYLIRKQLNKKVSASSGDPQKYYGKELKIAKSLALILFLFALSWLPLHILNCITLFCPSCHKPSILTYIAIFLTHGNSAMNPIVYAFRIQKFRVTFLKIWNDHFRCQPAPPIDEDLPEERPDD
Procedure, shortened: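 CHO membranes stably expressing hA1AR, pretreated with adenosine deaminase (3 units/mL, 30 min, 37 °C), 22 μg protein/tube. […] GF/B filtration, scintillation counting, percent inhibition at 10 μM.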

[6] = molecular target: T4, Adenosine receptor A2b (Homo sapiens) (UniProt P29275); assay: Agonist activity at human recombinant adenosine A2B receptor expressed in CHO cells assessed as stimulation of cAMP accumulation at 10 uM by liquid scintillation spectrophotometry relative to NECA
T4 sequence (whole entry): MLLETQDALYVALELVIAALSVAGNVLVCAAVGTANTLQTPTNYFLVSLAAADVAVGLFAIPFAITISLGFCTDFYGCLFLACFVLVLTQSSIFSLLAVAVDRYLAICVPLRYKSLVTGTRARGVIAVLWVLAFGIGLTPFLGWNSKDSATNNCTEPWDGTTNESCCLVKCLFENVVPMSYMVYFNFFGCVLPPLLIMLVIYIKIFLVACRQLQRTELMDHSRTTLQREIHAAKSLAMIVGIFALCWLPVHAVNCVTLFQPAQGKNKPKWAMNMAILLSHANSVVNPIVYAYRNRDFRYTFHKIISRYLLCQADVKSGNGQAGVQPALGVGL

[7] = molecular target: T2, Adenosine receptor A2a; assay: Displacement of [3H]CGS21680 from human recombinant adenosine A2A receptor expressed in HEK293 cells at 10 uM by liquid scintillation counting; assay type: cell-based
Procedure, shortened: as §1

| SMILES | Ki [1] [nM] | inhibition [5] [%] | inhibition [7] [%] | other results |
| --- | --- | --- | --- | --- |
| C#CCCCCC#Cc1nc(NCc2cccc(Cl)c2)c2ncn([C@H]3[C@H](O)[C@H](O)[C@]4(C(=O)NC)C[C@H]34)c2n1 | 29.4 | 31 |  | Ratio Ki [2]: 300; Ki [3]: 7040 nM; Selectivity ratio [4]: > 400 |
| CCNC(=O)[C@H]1O[C@@H](n2cnc3c(N)ncnc32)[C@H](O)[C@@H]1O |  |  |  | Activity [6]: 100% |
| CNC(=O)[C@@]12C[C@@H]1[C@@H](n1cnc3c(NCc4cccc(Cl)c4)nc(C#CCCC(=O)NCCNC(=O)CCCCC4SCC5NC(=O)NC54)nc31)[C@H](O)[C@@H]2O (some centres not stated) | 36.4 | 1 | 51 |  |
| CNC(=O)[C@@]12C[C@@H]1[C@@H](n1cnc3c(NCc4cccc(Cl)c4)nc(C#CCCCCc4cn(-c5ccc(N)cc5)nn4)nc31)[C@H](O)[C@@H]2O |  | 3 |  |  |
| CNC(=O)[C@@]12C[C@@H]1[C@@H](n1cnc3c(NCc4cccc(Cl)c4)nc(C#CCCCCc4cn(CCCCCCNC(=O)c5ccc(-c6c7ccc(=N)c(S(=O)(=O)O)c-7oc7c(S(=O)(=O)O)c(N)ccc67)c(C(=O)O)c5)nn4)nc31)[C@H](O)[C@@H]2O | 416 |  | 23 | inhibition (INH) [5]: 0% |
| CNC(=O)[C@@]12C[C@@H]1[C@@H](n1cnc3c(NCc4cccc(Cl)c4)nc(C#CCCCCc4cn(CCCCN)nn4)nc31)[C@H](O)[C@@H]2O |  | 13 |  |  |
| CCN1\C(=C/C=C/C=C/C2=[N+](CCCCCC(=O)NCCNC(=O)CCC#Cc3nc(NCc4cccc(Cl)c4)c4ncn([C@H]5[C@H](O)[C@H](O)[C@]6(C(=O)NC)C[C@H]56)c4n3)c3ccc(S(=O)(=O)[O-])cc3C2(C)C)C(C)(C)c2cc(S(=O)(=O)O)ccc21 |  | 36 |  | Ki [3]: 4730 nM |
| CNC(=O)[C@@]12C[C@@H]1[C@@H](n1cnc3c(NCc4cccc(Cl)c4)nc(-c4nnn(-c5ccc(N=C=S)cc5)c4CCCCc4cn(-c5ccc(N=C=S)cc5)nn4)nc31)[C@H](O)[C@@H]2O |  | 4 | 40 |  |
| CNC(=O)[C@@]12C[C@@H]1[C@@H](n1cnc3c(NCc4cccc(Cl)c4)nc(C#CCCC(=O)NCCNC(=O)CCCCCNC(=O)CCCCC4SCC5NC(=O)NC54)nc31)[C@H](O)[C@@H]2O (some centres not stated) | 57.7 | 12 | 47 |  |
| CNC(=O)[C@@]12C[C@@H]1[C@@H](n1cnc3c(NCc4cccc(Cl)c4)nc(C#CCCCCc4cn(Cc5ccc(-n6sccc6=O)cc5)nn4)nc31)[C@H](O)[C@@H]2O |  | 15 | 49 |  |
| C#CCCCC#Cc1nc(NCc2cccc(Cl)c2)c2ncn([C@@H]3[C@H](O)[C@H](O)[C@]4(C(=O)NC)C[C@H]34)c2n1 | 23.6 | 36 |  | Ratio Ki [2]: 300; Ki [3]: 4330 nM; Selectivity ratio [4]: > 400 |
| CNC(=O)[C@@]12C[C@@H]1[C@@H](n1cnc3c(NCc4cccc(Cl)c4)nc(C#CCCCCc4cn(C56CC7CC(CC(C7)C5)C6)nn4)nc31)[C@H](O)[C@@H]2O |  | 22 |  | Activity [6]: 36.5%; Ratio Ki [2]: 500 |
| CNC(=O)[C@@]12C[C@@H]1[C@@H](n1cnc3c(NCc4cccc(Cl)c4)nc(C#CCCCCc4cn(-c5ccc(C(=O)O)cc5)nn4)nc31)[C@H](O)[C@@H]2O |  | 0 | 40 |  |
| CNC(=O)[C@@]12C[C@@H]1[C@@H](n1cnc3c(NCc4cccc(Cl)c4)nc(C#CCCCCc4cn(CCNC(C)=O)nn4)nc31)[C@H](O)[C@@H]2O |  | 12 |  | Activity [6]: 19.4%; Ratio Ki [2]: 109 |
| CNC(=O)[C@@]12C[C@@H]1[C@@H](n1cnc3c(NCc4cccc(Cl)c4)nc(C#CCCCCc4cn(-c5ccc(N=C=S)cc5)nn4)nc31)[C@H](O)[C@@H]2O |  | 2 | 28 |  |
| CNC(=O)[C@@]12C[C@@H]1[C@@H](n1cnc3c(NCc4cccc(Cl)c4)nc(C#CCCCCc4cn(CCCCCCNC5SCC6NC(=O)NC65)nn4)nc31)[C@H](O)[C@@H]2O (some centres not stated) | 285 |  | 27 | inhibition (INH) [5]: 0% |
| CNC(=O)[C@@]12C[C@@H]1[C@@H](n1cnc3c(NCc4cccc(Cl)c4)nc(C#CCCCCc4cn(CCCCNC(C)=O)nn4)nc31)[C@H](O)[C@@H]2O |  | 17 |  |  |

Reference: ChEMBL document CHEMBL1159060, “2-Dialkynyl derivatives of (N)-methanocarba nucleosides: 'Clickable' A(3) adenosine receptor-selective agonists” (Bioorg Med Chem, 2010)
